# How the values were obtained:
# Rattus norvegicus = test: Oral dose which produces a 30 mmHg drop of systolic blood pressure (calculated on regression line); format: functional; settings: Artery
# Summary of the method: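 Groups of three male conscious spontaneously hypertensive rats; compound suspended in aqueous 0.5% methocel and given by gavage at 2 mL/kg. Systolic pressure measured by indirect tail-cuff before and 2 and 4 h after dosing, following 20 min warming at 37 °C. The dose giving a 30 mmHg fall was read from the regression line of maximum fall against log dose.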
# [1] = Partition coefficient (logD7.4); settings: octanol/water, pH 7.4
# Canis familiaris [2] = test: Effect of compound (given intravenously) on heart rate in conscious renal hypertensive dogs at 12 h; format: functional, Canis lupus familiaris
# Summary of the method: (§1)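 Groups of four conscious mongrel renal hypertensive dogs; compound dissolved in distilled water and given intravenously at 0.5 mL/kg (1 mg/kg or 0.3 mg/kg in the time-course table). Systolic pressure and heart rate measured indirectly at the tail with a sensor and pressure cuff, at 0, 4, 6, 8, 10, 12 and 20 h. Values are mean ± SE of four animals.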
# Canis familiaris [3] = test: Effect of compound (given intravenously) on heart rate in conscious renal hypertensive dogs at 0 h; format: functional, Canis lupus familiaris; summary of the method: as §1
# Canis familiaris [4] = test: Effect of compound (given intravenously) on heart rate in conscious renal hypertensive dogs at 10 h; format: functional, Canis lupus familiaris; summary of the method: as §1
# Canis familiaris [5] = test: Effect of compound (given intravenously) on systolic blood pressure in conscious renal hypertensive dogs at 20 h; format: functional, Canis lupus familiaris, Artery; summary of the method: as §1
# Canis familiaris [6] = test: Effect of compound (given intravenously) on systolic blood pressure in conscious renal hypertensive dogs at 4 h; format: functional, Canis lupus familiaris, Artery; summary of the method: as §1
# Canis familiaris [7] = test: Effect of compound (given intravenously) on systolic blood pressure in conscious renal hypertensive dogs at 10 h; format: functional, Canis lupus familiaris, Artery; summary of the method: as §1
# Canis familiaris [8] = test: Effect of compound (given intravenously) on heart rate in conscious renal hypertensive dogs at 4 h; format: functional, Canis lupus familiaris; summary of the method: as §1
# Canis familiaris [9] = test: Effect of compound (given intravenously) on systolic blood pressure in conscious renal hypertensive dogs at 12 h; format: functional, Canis lupus familiaris, Artery; summary of the method: as §1
# Canis familiaris [10] = test: Effect of compound (given intravenously) on systolic blood pressure in conscious renal hypertensive dogs at 6 h; format: functional, Canis lupus familiaris, Artery; summary of the method: as §1
# Canis familiaris [11] = test: Effect of compound (given intravenously) on heart rate in conscious renal hypertensive dogs at 20 h; format: functional, Canis lupus familiaris; summary of the method: as §1
# Canis familiaris [12] = test: Effect of compound (given intravenously) on systolic blood pressure in conscious renal hypertensive dogs at 0 h; format: functional, Canis lupus familiaris, Artery; summary of the method: as §1
# Canis familiaris [13] = test: Effect of compound (given intravenously) on systolic blood pressure in conscious renal hypertensive dogs at 8 h; format: functional, Canis lupus familiaris, Artery; summary of the method: as §1
# Canis familiaris [14] = test: Effect of compound (given intravenously) on heart rate in conscious renal hypertensive dogs at 8 h; format: functional, Canis lupus familiaris; summary of the method: as §1
# Canis familiaris [15] = test: Effect of compound (given intravenously) on heart rate in conscious renal hypertensive dogs 6 h; format: functional, Canis lupus familiaris; summary of the method: as §1
compound,measurement,setting,value
Cc1ccc(C)n1Nc1ccc(N(CCO)CCO)nn1,ED30,Rattus norvegicus,> 100 mg/kg
CCOCCN(CCOCC)c1ccc(Nn2c(C)ccc2C)nn1,ED30,Rattus norvegicus,2 mg/kg
Cc1ccc(C)n1Nc1ccc(N(CCO)CC(C)O)nn1 (stereo not drawn),ED30,Rattus norvegicus,> 100 mg/kg
Cc1ccc(C)n1Nc1nnc(N2CCOCC2)c2c1CCCC2,ED30,Rattus norvegicus,~33 mg/kg
Cc1ccc(C)n1Nc1ccc(N2CCC(O)CC2)nn1,ED30,Rattus norvegicus,12.6 mg/kg
Cc1ccc(C)n1Nc1ccc(N2CCCC2)nn1,ED30,Rattus norvegicus,> 100 mg/kg
CN(c1ccc(N2CCOCC2)nn1)n1cccc1,ED30,Rattus norvegicus,16.5 mg/kg
CCc1ccc(CC)n1Nc1ccc(N2CCOCC2)nn1,logD,[1],2.71
same,ED30,Rattus norvegicus,15.4 mg/kg
Cc1ccc(C)n1Nc1ccc(N2CCN(C)CC2)nn1,ED30,Rattus norvegicus,~43 mg/kg
COCCN(C)c1ccc(Nn2c(C)ccc2C)nn1,logD,[1],2.16
same,ED30,Rattus norvegicus,7 mg/kg
CCN(CC)c1ccc(Nn2c(C)ccc2C)nn1,ED30,Rattus norvegicus,3.9 mg/kg
Cc1ccc(C)n1Nc1ccc(N(CC(C)O)CC(C)O)nn1 (stereo not drawn),ED30,Rattus norvegicus,~54 mg/kg
CC(=O)N(c1ccc(N2CCOCC2)nn1)n1c(C)ccc1C,logD,[1],1.64
same,ED30,Rattus norvegicus,11.8 mg/kg
Cc1ccc(C)n1Nc1ccc(N(C)C)nn1,ED30,Rattus norvegicus,~22 mg/kg
Cc1ccc(C)n1Nc1nnc(N2CCOCC2)c2ccccc12,ED30,Rattus norvegicus,~91 mg/kg
Cc1ccc(C)n1Nc1ccc(N2C(C)COCC2C)nn1 (stereo not drawn),ED30,Rattus norvegicus,18.5 mg/kg
Cc1ccc(C)n1Nc1ccc(N2CCSCC2)nn1,ED30,Rattus norvegicus,~25 mg/kg
Cc1ccc(C)n1Nc1ccc(N2CCCCC2)nn1,ED30,Rattus norvegicus,10 mg/kg
Cc1ccc(C)n1Nc1ccc(N2CCNCC2)nn1,ED30,Rattus norvegicus,30 mg/kg
Cc1ccc(C)n1Nc1nnc(N2CCC(O)CC2)c2ccccc12,ED30,Rattus norvegicus,~33 mg/kg
COCCN(CCOC)c1ccc(Nn2c(C)ccc2C)nn1,ED30,Rattus norvegicus,2.7 mg/kg
Cc1cc(N2CCOCC2)nnc1Nn1c(C)ccc1C,ED30,Rattus norvegicus,~26 mg/kg
c1ccn(Nc2ccc(N3CCOCC3)nn2)c1,ED30,Rattus norvegicus,> 100 mg/kg
C=CCN(CC=C)c1ccc(Nn2c(C)ccc2C)nn1,ED30,Rattus norvegicus,11.4 mg/kg
Cc1ccc(C)n1N(C)c1ccc(N2CCOCC2)nn1,logD,[1],2.21
same,ED30,Rattus norvegicus,15.8 mg/kg
Cc1ccc(C)n1Nc1ccc(N(C)CC(C)O)nn1 (stereo not drawn),ED30,Rattus norvegicus,7.7 mg/kg
Cc1c(Nn2c(C)ccc2C)nnc(N2CCOCC2)c1C,ED30,Rattus norvegicus,35 mg/kg
NNc1nncc2ccccc12 [HYDRALAZINE],Heart rate,Canis familiaris [2],118 beats min-1
same,Heart rate,Canis familiaris [3],78 beats min-1
same,Heart rate,Canis familiaris [4],125 beats min-1
same,Pressure,Canis familiaris [5],188 mmHg
same,Pressure,Canis familiaris [6],135 mmHg
same,Pressure,Canis familiaris [7],188 mmHg
same,Heart rate,Canis familiaris [8],128 beats min-1
same,Pressure,Canis familiaris [9],190 mmHg
same,Pressure,Canis familiaris [10],138 mmHg
same,Heart rate,Canis familiaris [11],115 beats min-1
same,Pressure,Canis familiaris [12],188 mmHg
same,Pressure,Canis familiaris [13],148 mmHg
Cc1ccc(C)n1Nc1ccc(N2CCOCC2)nn1.Cl [MOPIDRALAZINE HYDROCHLORIDE],Heart rate,Canis familiaris [2],105 beats min-1
same,Heart rate,Canis familiaris [3],80 beats min-1
same,Heart rate,Canis familiaris [4],107 beats min-1
same,Pressure,Canis familiaris [5],187 mmHg
same,Pressure,Canis familiaris [6],168 mmHg
same,Heart rate,Canis familiaris [14],110 beats min-1
same,Pressure,Canis familiaris [7],147 mmHg
same,Heart rate,Canis familiaris [15],100 beats min-1
same,Heart rate,Canis familiaris [8],92 beats min-1
same,Pressure,Canis familiaris [9],165 mmHg
same,Pressure,Canis familiaris [10],150 mmHg
same,Heart rate,Canis familiaris [11],105 beats min-1
same,Pressure,Canis familiaris [12],190 mmHg
same,ED30,Rattus norvegicus,3.9 mg/kg
same,Pressure,Canis familiaris [13],140 mmHg
